Results as given in ChEMBL document CHEMBL4689842, “EUbOPEN Chemogenomics Library wave 1” (2021).
“And” between values parts separate entries of the source, which are not always exact repeats. Equal values may be shown once.

Columns and labels:
Assay type in all cases: toxicity, cell-based
U2OS [1] = assay: Multiplex assay against U2OS; conditions: human, 1 µM, compound concentration 1 uM
How it was run: (§1)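 Live cells were stained at seeding with Hoechst33342, BioTracker Green Microtubule Cytoskeleton Dye, MitoTracker Red and Annexin V Alexa Fluor 680, then imaged on a CQ1 microscope at 37°C and 5% CO2 after compound addition. CellPathfinder machine-learning gating split cells into Hoechst high-intensity objects or normal cells. Normal cells were split into healthy, pyknosed or fragmented nuclei, and pyknosed cells into mitotic or apoptotic. Tubulin, mitochondrial-mass and membrane-permeability phenotypes are per cents of healthy-nucleus cells.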

U2OS [2] = assay: Incucyte cell viability with U2OS; conditions: human, 10 µM, compound concentration 10 uM; also: filed as whole numbers so only -1 and 0 and 1 occur
Fibroblast [3] = assay: Multiplex assay against human fibroblast; conditions: 1 µM, compound concentration 1 uM; how it was run: as §1
HEK-293T [4] = assay: Multiplex assay against HEK293T; conditions: human, 1 µM, compound concentration 1 uM; how it was run: as §1
Fibroblast [5] = assay: Incucyte cell viability with human fibroblast; conditions: 10 µM, compound concentration 10 uM; also: filed as whole numbers so only -1 and 0 and 1 occur
HEK-293T [6] = assay: Incucyte cell viability with HEK293T; conditions: human, 10 µM, compound concentration 10 uM; also: filed as whole numbers so only -1 and 0 and 1 occur
[7] = 6 h, replicate number 1, timepoint 6 hours
[8] = 12 h, replicate number 1, timepoint 12 hours
[9] = 18 h, replicate number 1, timepoint 18 hours
[10] = 24 h, replicate number 1, timepoint 24 hours

Compound: FC(F)c1nc2ccccc2n1-c1nc(N2CCOCC2)nc(N2CCOCC2)n1 [ZSTK-474]
- Population Fragmented Nuclei (%) (U2OS [1]; 12 h, replicate 1): 3%
- Population Healthy Nuclei (%) (U2OS [1]; 12 h, replicate 1): 89% and 87%
- Population Hoechst High Intensity Objects (%) (U2OS [1]; 12 h, replicate 1): 4% and 3%
- Population Membrane Permeable-Phenotype (%) (U2OS [1]; 12 h, replicate 1): 18% and 7%
- Population Mitotic Cells (%) (U2OS [1]; 12 h, replicate 1): 56% and 88%
- Population Normal (%) (U2OS [1]; 12 h, replicate 1): 95% and 96%
- Population Pyknosed Nuclei (%) (U2OS [1]; 12 h, replicate 1): 7% and 6%
- Population Tubulin-Different-Phenotype (%) (U2OS [1]; 12 h, replicate 1): 13% and 23%
- Total Cell Count (U2OS [1]; 12 h, replicate 1): 134 and 206
- Population Fragmented Nuclei (%) (U2OS [1]; 12 h, replicate 2): 8% and 5%
- Population Healthy Nuclei (%) (U2OS [1]; 12 h, replicate 2): 85%
- Population Hoechst High Intensity Objects (%) (U2OS [1]; 12 h, replicate 2): 14% and 10%
- Population Membrane Permeable-Phenotype (%) (U2OS [1]; 12 h, replicate 2): 21% and 13%
- Population Mitochondria Different-Phenotype (%) (U2OS [1]; 12 h, replicate 2): 9% and 18%
- Population Mitotic Cells (%) (U2OS [1]; 12 h, replicate 2): 83% and 28%
- Population Normal (%) (U2OS [1]; 12 h, replicate 2): 85% and 89%
- Population Pyknosed Nuclei (%) (U2OS [1]; 12 h, replicate 2): 5%
- Population Tubulin-Different-Phenotype (%) (U2OS [1]; 12 h, replicate 2): 20% and 35%
- Total Cell Count (U2OS [1]; 12 h, replicate 2): 147 and 107
- Population Healthy Nuclei (%) (U2OS [1]; 24 h, replicate 1): 90%
- Population Hoechst High Intensity Objects (%) (U2OS [1]; 24 h, replicate 1): 2%
- Population Mitochondria Different-Phenotype (%) (U2OS [1]; 24 h, replicate 1): 4% and 12%
- Population Normal (%) (U2OS [1]; 24 h, replicate 1): 97%
- Population Pyknosed Nuclei (%) (U2OS [1]; 24 h, replicate 1): 4% and 3%
- Population Tubulin-Different-Phenotype (%) (U2OS [1]; 24 h, replicate 1): 12% and 25%
- Total Cell Count (U2OS [1]; 24 h, replicate 1): 190 and 236
- Population Apoptotic (%) (U2OS [1]; 24 h, replicate 2): 28% and 50%
- Population Fragmented Nuclei (%) (U2OS [1]; 24 h, replicate 2): 4% and 6%
- Population Healthy Nuclei (%) (U2OS [1]; 24 h, replicate 2): 89%
- Population Hoechst High Intensity Objects (%) (U2OS [1]; 24 h, replicate 2): 11% and 4%
- Population Membrane Permeable-Phenotype (%) (U2OS [1]; 24 h, replicate 2): 20% and 11%
- Population Mitochondria Different-Phenotype (%) (U2OS [1]; 24 h, replicate 2): 9% and 20%
- Population Mitotic Cells (%) (U2OS [1]; 24 h, replicate 2): 71% and 50%
- Population Normal (%) (U2OS [1]; 24 h, replicate 2): 88% and 95%
- Population Pyknosed Nuclei (%) (U2OS [1]; 24 h, replicate 2): 5%
- Population Tubulin-Different-Phenotype (%) (U2OS [1]; 24 h, replicate 2): 20% and 36%
- Total Cell Count (U2OS [1]; 24 h, replicate 2): 188 and 114
- Growth Rate (U2OS [2]; 0 h, replicate number 1, timepoint 0 hours): 1
- Growth Rate (U2OS [2]; [7]): 1
- Growth Rate (U2OS [2]; [8]): 1
- Growth Rate (U2OS [2]; 12 h, replicate number 2, timepoint 12 hours): 0
- Growth Rate (U2OS [2]; [9]): 0
- Growth Rate (U2OS [2]; [10]): 0
- Population Apoptotic (%) (Fibroblast [3]; 12 h, replicate 1): 75% and 78%
- Population Fragmented Nuclei (%) (Fibroblast [3]; 12 h, replicate 1): 31% and 20%
- Population Healthy Nuclei (%) (Fibroblast [3]; 12 h, replicate 1): 54% and 67%
- Population Hoechst High Intensity Objects (%) (Fibroblast [3]; 12 h, replicate 1): 15% and 11%
- Population Mitochondria Different-Phenotype (%) (Fibroblast [3]; 12 h, replicate 1): 3% and 1%
- Population Mitotic Cells (%) (Fibroblast [3]; 12 h, replicate 1): 25% and 21%
- Population Normal (%) (Fibroblast [3]; 12 h, replicate 1): 84% and 88%
- Population Pyknosed Nuclei (%) (Fibroblast [3]; 12 h, replicate 1): 14% and 11%
- Total Cell Count (Fibroblast [3]; 12 h, replicate 1): 268 and 222
- Population Fragmented Nuclei (%) (Fibroblast [3]; 12 h, replicate 2): 71% and 55%
- Population Healthy Nuclei (%) (Fibroblast [3]; 12 h, replicate 2): 26% and 37%
- Population Hoechst High Intensity Objects (%) (Fibroblast [3]; 12 h, replicate 2): 40% and 37%
- Population Membrane Permeable-Phenotype (%) (Fibroblast [3]; 12 h, replicate 2): 0% and 6%
- Population Mitochondria Different-Phenotype (%) (Fibroblast [3]; 12 h, replicate 2): 14% and 26%
- Population Mitotic Cells (%) (Fibroblast [3]; 12 h, replicate 2): 100% and 66%
- Population Normal (%) (Fibroblast [3]; 12 h, replicate 2): 59% and 62%
- Total Cell Count (Fibroblast [3]; 12 h, replicate 2): 88 and 64
- Population Apoptotic (%) (Fibroblast [3]; 24 h, replicate 1): 63% and 76%
- Population Fragmented Nuclei (%) (Fibroblast [3]; 24 h, replicate 1): 24% and 22%
- Population Healthy Nuclei (%) (Fibroblast [3]; 24 h, replicate 1): 61% and 64%
- Population Hoechst High Intensity Objects (%) (Fibroblast [3]; 24 h, replicate 1): 12%
- Population Membrane Permeable-Phenotype (%) (Fibroblast [3]; 24 h, replicate 1): 3% and 1%
- Population Mitotic Cells (%) (Fibroblast [3]; 24 h, replicate 1): 36% and 24%
- Population Normal (%) (Fibroblast [3]; 24 h, replicate 1): 87%
- Population Pyknosed Nuclei (%) (Fibroblast [3]; 24 h, replicate 1): 14% and 12%
- Population Tubulin-Different-Phenotype (%) (Fibroblast [3]; 24 h, replicate 1): 18% and 0%
- Total Cell Count (Fibroblast [3]; 24 h, replicate 1): 235 and 226
- Population Apoptotic (%) (Fibroblast [3]; 24 h, replicate 2): 0%
- Population Fragmented Nuclei (%) (Fibroblast [3]; 24 h, replicate 2): 72% and 63%
- Population Healthy Nuclei (%) (Fibroblast [3]; 24 h, replicate 2): 23% and 34%
- Population Hoechst High Intensity Objects (%) (Fibroblast [3]; 24 h, replicate 2): 40% and 33%
- Population Membrane Permeable-Phenotype (%) (Fibroblast [3]; 24 h, replicate 2): 8% and 7%
- Population Mitochondria Different-Phenotype (%) (Fibroblast [3]; 24 h, replicate 2): 8% and 23%
- Population Mitotic Cells (%) (Fibroblast [3]; 24 h, replicate 2): 100%
- Population Normal (%) (Fibroblast [3]; 24 h, replicate 2): 60% and 66%
- Population Pyknosed Nuclei (%) (Fibroblast [3]; 24 h, replicate 2): 3% and 2%
- Total Cell Count (Fibroblast [3]; 24 h, replicate 2): 85 and 57
- Population Apoptotic (%) (HEK-293T [4]; 12 h, replicate 1): 22% and 20%
- Population Fragmented Nuclei (%) (HEK-293T [4]; 12 h, replicate 1): 18% and 14%
- Population Healthy Nuclei (%) (HEK-293T [4]; 12 h, replicate 1): 59% and 50%
- Population Hoechst High Intensity Objects (%) (HEK-293T [4]; 12 h, replicate 1): 16% and 20%
- Population Membrane Permeable-Phenotype (%) (HEK-293T [4]; 12 h, replicate 1): 7% and 5%
- Population Mitochondria Different-Phenotype (%) (HEK-293T [4]; 12 h, replicate 1): 6% and 13%
- Population Mitotic Cells (%) (HEK-293T [4]; 12 h, replicate 1): 77% and 79%
- Population Normal (%) (HEK-293T [4]; 12 h, replicate 1): 83% and 79%
- Population Pyknosed Nuclei (%) (HEK-293T [4]; 12 h, replicate 1): 22% and 35%
- Total Cell Count (HEK-293T [4]; 12 h, replicate 1): 600 and 593
- Population Apoptotic (%) (HEK-293T [4]; 12 h, replicate 2): 18% and 16%
- Population Fragmented Nuclei (%) (HEK-293T [4]; 12 h, replicate 2): 5% and 9%
- Population Healthy Nuclei (%) (HEK-293T [4]; 12 h, replicate 2): 86% and 85%
- Population Membrane Permeable-Phenotype (%) (HEK-293T [4]; 12 h, replicate 2): 4% and 3%
- Population Mitotic Cells (%) (HEK-293T [4]; 12 h, replicate 2): 81% and 83%
- Population Normal (%) (HEK-293T [4]; 12 h, replicate 2): 90% and 97%
- Population Pyknosed Nuclei (%) (HEK-293T [4]; 12 h, replicate 2): 8% and 4%
- Total Cell Count (HEK-293T [4]; 12 h, replicate 2): 1084 and 1487
- Population Apoptotic (%) (HEK-293T [4]; 24 h, replicate 1): 28% and 17%
- Population Fragmented Nuclei (%) (HEK-293T [4]; 24 h, replicate 1): 16% and 15%
- Population Healthy Nuclei (%) (HEK-293T [4]; 24 h, replicate 1): 54% and 72%
- Population Hoechst High Intensity Objects (%) (HEK-293T [4]; 24 h, replicate 1): 19% and 13%
- Population Membrane Permeable-Phenotype (%) (HEK-293T [4]; 24 h, replicate 1): 8%
- Population Mitotic Cells (%) (HEK-293T [4]; 24 h, replicate 1): 71% and 82%
- Population Normal (%) (HEK-293T [4]; 24 h, replicate 1): 80% and 86%
- Population Pyknosed Nuclei (%) (HEK-293T [4]; 24 h, replicate 1): 28% and 11%
- Total Cell Count (HEK-293T [4]; 24 h, replicate 1): 526 and 650
- Population Apoptotic (%) (HEK-293T [4]; 24 h, replicate 2): 12% and 13%
- Population Fragmented Nuclei (%) (HEK-293T [4]; 24 h, replicate 2): 11% and 31%
- Population Healthy Nuclei (%) (HEK-293T [4]; 24 h, replicate 2): 79% and 66%
- Population Hoechst High Intensity Objects (%) (HEK-293T [4]; 24 h, replicate 2): 11% and 4%
- Population Membrane Permeable-Phenotype (%) (HEK-293T [4]; 24 h, replicate 2): 10% and 6%
- Population Mitotic Cells (%) (HEK-293T [4]; 24 h, replicate 2): 87% and 86%
- Population Normal (%) (HEK-293T [4]; 24 h, replicate 2): 88% and 95%
- Total Cell Count (HEK-293T [4]; 24 h, replicate 2): 1133 and 2662
- Growth Rate (Fibroblast [5]; 0 h, replicate number 2, timepoint 0 hours): 0
- Growth Rate (Fibroblast [5]; [7]): 0
- Growth Rate (Fibroblast [5]; [8]): 0
- Growth Rate (Fibroblast [5]; [9]): 0
- Growth Rate (Fibroblast [5]; [10]): 0
- Growth Rate (HEK-293T [6]; [7]): 0
- Growth Rate (HEK-293T [6]; [8]): 0
- Growth Rate (HEK-293T [6]; [9]): 0
- Growth Rate (HEK-293T [6]; [10]): 0
